ChEMBL document CHEMBL5329171, “First-in-class small molecule inhibitors of ICOS/ICOSL interaction as a novel class of immunomodulators” (RSC Med Chem, 2023)

Columns and labels:
ICOS-ICOSL [1] = molecular target: T1, ICOS-ICOSL (Homo sapiens, UniProt O75144+Q9Y6W8); experiment: Inhibition of C-terminal IgG1 Fc region fused human ICOS extracellular domain (1 to 141 residues)/C-terminal polyhistidine tagged human ICOSL extracellular domain (1 to 258 residues) interaction incubated for 1 hr by TR-FRET assay; assay type: protein assay
T1 sequence (O75144 whole entry): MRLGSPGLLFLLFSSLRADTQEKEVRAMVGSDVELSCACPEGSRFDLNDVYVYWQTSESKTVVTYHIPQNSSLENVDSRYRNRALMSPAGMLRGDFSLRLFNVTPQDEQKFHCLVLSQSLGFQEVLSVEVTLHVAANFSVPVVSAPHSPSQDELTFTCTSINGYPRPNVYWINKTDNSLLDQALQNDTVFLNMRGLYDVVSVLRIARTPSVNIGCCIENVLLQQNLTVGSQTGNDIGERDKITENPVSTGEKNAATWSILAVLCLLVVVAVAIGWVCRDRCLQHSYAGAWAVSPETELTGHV
T1 sequence (Q9Y6W8 whole entry): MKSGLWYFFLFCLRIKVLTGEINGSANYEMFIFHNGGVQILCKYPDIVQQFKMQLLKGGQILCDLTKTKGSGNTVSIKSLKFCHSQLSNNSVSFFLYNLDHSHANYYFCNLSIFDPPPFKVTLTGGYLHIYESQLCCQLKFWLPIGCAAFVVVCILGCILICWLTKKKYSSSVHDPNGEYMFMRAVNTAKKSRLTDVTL
Summary of the method: (§1)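 Fc-tagged human ICOS and His-tagged ICOSL, 10 nM each final, with Tb cryptate anti-His mAb (1 nM) donor and XL665 anti-human Ab (10 nM) acceptor. Compounds in DMSO (0.1%)/PBS pH 7.4, 1 h at room temperature. Read 665/620 nm ratio ×100 with 340 nm excitation. Percent inhibition scaled 0% (DMSO) to 100% (1 μM anti-ICOS mAb). Triplicate, single run. Single-dose screen at 50 μM final; IC50 from dose–response.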

[2] = molecular target: T2, ICOS-ICOSL (Homo sapiens) (UniProt O75144+Q9Y6W8); experiment: Inhibition of C-terminal IgG1 Fc region fused human ICOS extracellular domain (1 to 141 residues)/C-terminal polyhistidine tagged human ICOSL extracellular domain (1 to 258 residues) interaction assessed as reduction in FRET signal at 50 uM incubated for 1 hr by TR-FRET assay relative to control; assay type: protein assay; summary of the method: as §1
ICOS-ICOSL [3] = molecular target: T1, ICOS-ICOSL; experiment: Inhibition of ICOS (unknown origin)/C-terminal IgG1 FC region fused human ICOSL interaction by ELISA; assay type: protein assay
Summary of the method: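 Commercial ICOS/ICOSL ELISA kit, run per manufacturer's protocol. Anti-ICOS antagonist mAb as positive control. Triplicate, single run.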

[4] = molecular target: T2, ICOS-ICOSL (Homo sapiens); experiment: Inhibition of human ICOS expressed in Jurkat T cells coexpressing TCR/CD3 and NanoLuc luciferase reporter/ICOSL (unknown origin) expressed in CHO-K1 cells interaction assessed as reduction in luminescence; assay type: cell-based; conditions: dose 5-20 µM
Summary of the method: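 Commercial blockade kit, run per manufacturer's protocol. ICOS effector Jurkat cells (NanoLuc reporter) co-cultured with ICOSL/CHO-K1 cells carrying a TCR/CD3 activator. Compound tested at 5, 10 and 20 μM; anti-ICOS mAb (100 nM) as positive control. Luminescence compared with untreated control. Triplicate, single run.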

[5] = Stability in simulated intestinal fluid at pH 6.5; assay type: ADME; conditions: simulated gi fluid
HEL 299 = experiment: Cytotoxicity against human HEL 299 cells; assay type: toxicity, cell-based
[6] = Metabolic stability in rat liver microsomes; assay type: ADME, Microsome
[7] = Metabolic stability in human plasma measured at 120 mins; assay type: ADME, cell-free; conditions: 2 h
[8] = Stability in simulated gastric fluid at pH 1.6; assay type: ADME; conditions: simulated gi fluid

| IC50 (ICOS-ICOSL [1]) [µM] | SMILES | also measured |
| --- | --- | --- |
| 12.2 | COc1c(Cl)cc2c([nH]c3cnccc32)c1NC(=O)c1cccnc1C | inhibition [2]: > 90%; IC50 (ICOS-ICOSL [3]): 10.3 µM |
| 43.7 | COc1ccccc1C(=O)Nc1cc(Cl)cc2c1[nH]c1cnccc12 |  |
| 28.6 | O=C(Nc1cc(Cl)cc2c1[nH]c1cnccc12)c1ccccn1 |  |
| 36.7 | COc1cccc(C(=O)Nc2cc(Cl)cc3c2[nH]c2cnccc23)c1 |  |
| 5.65 | COc1c(Cl)cc2c([nH]c3cnccc32)c1NC(=O)c1cncnc1C |  |
| 13.9 | O=C(Nc1cc(Cl)cc2c1[nH]c1cnccc12)c1cccnc1 |  |

The remaining lines, values behind:

| SMILES | IC50 (ICOS-ICOSL [1]) [µM] | also measured |
| --- | --- | --- |
| O=C(Cc1ccccn1)Nc1cc(Cl)cc2c1[nH]c1cnccc12 | 37.1 |  |
| CC1(C)CN[C@@H](C(=O)Nc2cc(Cl)cc3c2[nH]c2cnccc23)CO1 | 11.1 |  |
| O=C(Nc1cc(Cl)cc2c1[nH]c1cnc(NCc3ccccc3)cc12)c1ccncc1 | 18.4 |  |
| O=C(Nc1cc(Cl)cc2c1[nH]c1cnc(NCc3ccccc3)cc12)c1ccccn1 | 15.5 |  |
| O=C(Nc1ccc(Cl)cc1)c1c(O)ccc2c1[nH]c1ccccc12 | > 50 |  |
| O=C(Nc1cc(Cl)cc2c1[nH]c1cnccc12)c1ccncc1 | 31 |  |
| O=C(Nc1ccc(Cl)cc1)c1cc2c(cc1O)[nH]c1ccccc12 | > 50 |  |
| O=C(Nc1cc(Cl)cc2c1[nH]c1cnccc12)c1ccccc1 | > 50 |  |
| O=C(Nc1cc(Cl)cc2c1[nH]c1cnc(NCc3ccccc3)cc12)c1cccnc1 | 4.68 | inhibition [4]: Dose-Dependent Effect; Stability [5]: Stable; Activity (HEL 299): Non-Toxic; Stability [6]: Stable; Stability [7]: Stable; Stability [8]: Stable |
| COc1ccc(C(=O)Nc2cc(Cl)cc3c2[nH]c2cnccc23)cc1 | 49.3 |  |
| CCOc1ccc(-c2nc(C(=O)Nc3ccccc3Cl)cc3c2[nH]c2ccccc23)cc1OC | > 50 |  |
